Screening results from PubChem BioAssay.
Statin myotox sup = suppression of simvastatin myotoxicity; 330,000 tested, 0.78% active; C2C12 myotubes + simvastatin, ATP luminescence, 48 h; scaled: DMSO 0, geranylgeraniol control 100; rescue of ATP level, % at 7.49 µM;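 active = mean ATP rescue above about 67%, or every replicate alone reaching that limit, limit read from the data, passing the limit was not always enough; inconclusive = no clear call, values can overlap the other calls; inactive = mean under the limit and some replicate under it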;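 also: myotubes were challenged with 10 µM simvastatin during compound exposure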
S100A4 inh HTS = S100A4-myosin IIA interaction inhibition; P26447; S100A4/TAMRA-MyoIIA peptide fluorescence polarization; inhibition, % at 10.7 µM; 360,000 tested, 0.14% active; AID 652163;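 active = mean inhibition of at least 70% across replicates, with every replicate also reaching that level; inconclusive = mean inhibition reaches 70% but some replicates fall short; inactive = mean inhibition below 70%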
Target sequence (P26447 whole entry, looked up): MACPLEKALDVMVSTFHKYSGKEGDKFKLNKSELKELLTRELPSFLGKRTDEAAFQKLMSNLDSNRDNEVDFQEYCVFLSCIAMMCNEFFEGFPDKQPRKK
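Test system – S100A4 monomer (human) · Compound – single-point compound testing · Schedule – 5 min incubation before reading · Probe or stimulus – TAMRA-labelled myosin IIA heavy-chain peptide probe, 5 nM · Benchmarks – neutral control DMSO, positive control TFP · Medium – Calcium-containing HEPES buffer, pH 7.2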
DENV2 CPE rescue = inhibitors of DENV2 cytopathic effect; DENV2-infected cells, cytopathic effect rescue, plate reader; CPE inhibition, % at 9.99 µM; 350,000 tested, 1.7% active; AID 651640; in the data active = CPE inhibition above about 20%, passing the limit was not always enough; inconclusive = no clear call, values can overlap the other calls; tested in BHK-21 cells;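 also: 0% = median of neutral control wells and 100% = median of positive control wells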
PGC1a acetyl inh = PGC1a acetylation modulation, inhibitor mode | U2OS PGC1a acetylation, AlphaScreen anti-acetyl-lysine; with virally co-expressed GCN5 acetyltransferase | inhibition, % at 15.6 µM | 350,000 tested, 0.17% active;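 active = every replicate shows inhibition of at least 40%; inconclusive = mean inhibition at least 40% but some replicate below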;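 also: 0% = neutral control wells and 100% = positive control wells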
SIRT5 block = blocks human SIRT5 desuccinylation of peptide; Q9NXA8; Purified SirT5, succinyl-peptide AMC, trypsin-coupled fluorescence; inhibition, % at 15 µM; 330,000 tested, 1.1% active; AID 652115; in the data active = inhibition above about 15%; inconclusive = no clear call, values can overlap the other calls
Target sequence (Q9NXA8 whole entry, looked up): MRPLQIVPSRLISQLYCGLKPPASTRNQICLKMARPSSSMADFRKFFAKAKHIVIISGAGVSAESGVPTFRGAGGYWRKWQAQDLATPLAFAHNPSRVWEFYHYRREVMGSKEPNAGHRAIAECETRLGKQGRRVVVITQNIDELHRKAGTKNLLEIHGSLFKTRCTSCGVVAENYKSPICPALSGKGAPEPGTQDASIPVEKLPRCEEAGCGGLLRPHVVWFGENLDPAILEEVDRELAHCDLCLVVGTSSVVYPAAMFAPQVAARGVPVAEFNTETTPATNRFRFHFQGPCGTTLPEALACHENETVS
* marks the source's active call; other numbers are inactive results; ? = inconclusive; nt = not tested or not shown. Only some compounds are listed: those with a hit (about 2.9% of all), similar ones and a draw of the others.

SMILES	Statin myotox sup	S100A4 inh HTS	DENV2 CPE rescue	PGC1a acetyl inh	SIRT5 block
CC(=O)N1[C@H](CO)[C@H](c2ccccc2)[C@H]1CN(CC1CCC1)C(=O)CN(C)C	19	5	-4	-13	3
COC(=O)C[C@@H]1CC[C@@H]2[C@@H](COc3ccc(NC(=O)NC(C)C)cc3C(=O)N2C)O1	-17	13	?	-3	-5
CC(C)NC(=O)N[C@H]1CC[C@H](CCNC(=O)C2CCCC2)O[C@@H]1CO	-5	-4	?	-2	25*
CCn1c(-c2ccc(-c3ccccc3)cc2)c[nH]c1=S	125*	nt	nt	-4	nt
C[C@@H](O)C#Cc1ccc2c(c1)O[C@@H](CN(C)C(=O)CN(C)C)[C@@H](C)CN([C@@H](C)CO)S2(=O)=O	6	8	-13	8	-3
C[C@H](CO)N1C[C@H](C)[C@@H](CN(C)Cc2ccc(Oc3ccccc3)cc2)Oc2ccc(NC(=O)CCC(F)(F)F)cc2C1=O	nt	-1	?	-2	-1
C[C@@H]1CN([C@@H](C)CO)C(=O)Cc2cc(N(C)C)ccc2O[C@H]1CN(C)Cc1ccc(C(F)(F)F)cc1	97*	9	-5	-11	5
CO[C@@H]1CN(C)C(=O)c2cc(NC(=O)c3ccccc3F)ccc2OC[C@H](C)N(C)C[C@H]1C	9	-2	?	-7	-8
Cc1csc(/C(=N/OC(=O)c2ccco2)C(N)=O)n1	9	5	35*	0	4
Cc1ccc(NC2=C/C(=N\S(=O)(=O)c3cccs3)c3ccccc3C2=O)c(C)c1	nt	nt	nt	93*	nt
O=C(C[C@@H]1CC[C@@H](NC(=O)c2ccc(F)cc2)[C@@H](CO)O1)NCCc1ccncc1	2	1	23*	5	8
COCC(=O)N1C[C@@H](C)[C@H](OC)CN(C)C(=O)c2cc(NC(=O)c3ccccc3)ccc2OC[C@H]1C	-2	-1	-9	4	nt
COc1ccc(NC(=O)N(C)C[C@H]2Oc3c(NS(=O)(=O)c4cn(C)cn4)cccc3C(=O)N([C@@H](C)CO)C[C@@H]2C)cc1	nt	3	26*	6	3
C[C@H]1CN([C@@H](C)CO)C(=O)c2cc(C#CC(C)(C)O)cnc2O[C@H]1CN(C)Cc1cncnc1	-11	12	33*	17	4
CCOC(=O)CSc1nc2sc3c(c2c(=O)[nH]1)CC(C)(CC)OC3 (centres undefined)	-10	nt	nt	nt	nt
C[C@H]1CN([C@@H](C)CO)C(=O)c2cccc(NC(=O)c3ccc(-c4nccs4)cc3)c2O[C@H]1CN(C)Cc1ccc(Oc2ccccc2)cc1	-26	-1	2	13	21*
COc1ccc(CN(C)C[C@H]2OCCCC[C@@H](C)Oc3ccc(NC(=O)c4ccccc4)cc3C(=O)N([C@@H](C)CO)C[C@@H]2C)cc1	nt	4	10	2	0
C[C@H]1CCCCO[C@H](CN(C)S(=O)(=O)c2ccccc2)[C@@H](C)CN([C@@H](C)CO)C(=O)c2cc(NC(=O)C3CCCCC3)ccc2O1	nt	-13	?	3	2
C[C@@H]1CN([C@@H](C)CO)C(=O)c2cccc(NC(=O)c3nc4ccccc4s3)c2O[C@H]1CN(C)Cc1ccccc1	27	nt	nt	nt	nt
C[C@@H]1CCCCO[C@@H](CN(C)C(=O)C2CCCCC2)[C@@H](C)CN([C@@H](C)CO)C(=O)c2cc(NS(=O)(=O)c3cn(C)cn3)ccc2O1	nt	-47	-10	10	-5
COc1ccc(CN(C)C[C@H]2Oc3c(NC(=O)c4nc5ccccc5s4)cccc3C(=O)N([C@H](C)CO)C[C@@H]2C)cc1	14	-5	24*	6	3
CCCNC(=O)[C@@H]1c2ccccc2C(=O)N(Cc2ccccc2OC)[C@H]1c1ccc(CO)cc1	nt	11	34*	11	-2
CCOC(=O)C1CCc2c(ccc3ccccc23)N1CCC#N (centres undefined)	1	5	-1	nt	35*
O=C(C1CCCC1)N1CCCCN2[C@@H](CO)[C@H](c3ccc(C#CC4CC4)cc3)[C@@H]2C1	nt	1	1	0	2
O=C(Nc1ccccc1F)N1C[C@@H]2[C@H](c3ccccc31)[C@@H](CO)N2C(=O)C1CCCC1	2	129*	9	-7	3
SMILES	Statin myotox sup	S100A4 inh HTS	DENV2 CPE rescue	PGC1a acetyl inh	SIRT5 block
O=C(Nc1ccc(F)cc1)c1sc2cc(C(F)(F)F)cnc2c1-c1cccs1	nt	nt	nt	114*	nt
CCC(=O)N1CC2(CN(C(C)=O)C2)c2c([nH]c3cc(OC)ccc23)[C@@H]1CO	nt	9	-5	1	-1
CC(C)CC(NC(=O)C1CCC(C)CC1)C(=O)NCc1cccnc1 (centres undefined)	-1	nt	nt	-5	nt
Cc1ccc(S(=O)(=O)N(C)C[C@H]2OCCCC[C@H](C)Oc3ccc(NS(=O)(=O)c4ccc(F)cc4)cc3C(=O)N([C@@H](C)CO)C[C@H]2C)cc1	20	-2	-1	13	25*
C(=N\Nc1nc2ccccc2[nH]1)/c1ccccn1	nt	-3	1	nt	1
C[C@H](O)C#Cc1ccc2c(c1)O[C@H](CN(C)C(=O)C1CC1)[C@@H](C)CN([C@@H](C)CO)S2(=O)=O	-1	9	57*	0	2
COCC(=O)N1CCCCN2[C@H](CO)[C@@H](c3ccc(C#Cc4cccnc4)cc3)[C@@H]2C1	nt	-4	-3	0	-2
